# Source: ChEMBL document CHEMBL3244289, “Synthesis and antibacterial activity of 2'-substituted chelocardin analogues” (1979)
# Active and inactive are the calls of the source. The calls are words filed in the database; no cut-off is given here.
# How the values were obtained:
# Proteus mirabilis [1] = test: Antibacterial activity against Proteus mirabilis infected in po dosed mouse assessed as protection against bacterial infection; format: functional
# In short: (§1)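 Mice were challenged intraperitoneally with Proteus mirabilis, and compound was given by the line's route (oral or subcutaneous). The CD50 is the total dose in mg/kg that protects 50% of challenged mice.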
# Streptococcus pyogenes = test: Antibacterial activity against Streptococcus pyogenes C-203 by two-fold agar dilution method; format: functional
# In short: (§2)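 MIC determined by twofold serial dilution in brain-heart infusion agar. Values are reported in µg/mL.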
# Pseudomonas aeruginosa = test: Antibacterial activity against Pseudomonas aeruginosa by two-fold agar dilution method; format: functional, organism-based; in short: as §2
# Staphylococcus aureus [2] = test: Antibacterial activity against Staphylococcus aureus Smith by two-fold agar dilution method; format: functional; in short: as §2
# Proteus vulgaris = test: Antibacterial activity against Proteus vulgaris by two-fold agar dilution method; format: functional; in short: as §2
# Salmonella typhi = test: Antibacterial activity against Salmonella typhi by two-fold agar dilution method; format: functional, Salmonella enterica subsp. enterica serovar Typhi; conditions: Salmonella enterica
# In short: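 MIC in µg/mL by twofold serial agar dilution on brain-heart infusion agar.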
# Staphylococcus aureus [3] = test: Antibacterial activity against Staphylococcus aureus 45 by two-fold agar dilution method; format: functional; in short: as §2
# Enterococcus = test: Antibacterial activity against Enterococcus 89 by two-fold agar dilution method; format: functional; in short: as §2
# Proteus mirabilis [4] = test: Antibacterial activity against Proteus mirabilis by two-fold agar dilution method; format: functional; in short: as §2
# Escherichia coli = test: Antibacterial activity against Escherichia coli Juhl by two-fold agar dilution method; format: functional; in short: as §2
# Proteus mirabilis [5] = test: Antibacterial activity against Proteus mirabilis infected in sc dosed mouse assessed as protection against bacterial infection; format: functional; in short: as §1
# Klebsiella pneumoniae = test: Antibacterial activity against Klebsiella pneumoniae 8045 by two-fold agar dilution method; format: functional; in short: as §2
# Pasteurella multocida = test: Antibacterial activity against Pasteurella multocida 10544 by two-fold agar dilution method; format: functional; in short: as §2
SMILES,CD50 (Proteus mirabilis [1]) [mg/kg],MIC (Streptococcus pyogenes) [µg/mL],Activity (Pseudomonas aeruginosa),MIC (Staphylococcus aureus [2]) [µg/mL],MIC (Proteus vulgaris) [µg/mL],MIC (Salmonella typhi) [µg/mL],MIC (Staphylococcus aureus [3]) [µg/mL],MIC (Enterococcus) [µg/mL],MIC (Proteus mirabilis [4]) [µg/mL],MIC (Escherichia coli) [µg/mL],CD50 (Proteus mirabilis [5]) [mg/kg],MIC (Klebsiella pneumoniae) [µg/mL],MIC (Pasteurella multocida) [µg/mL]
C/C(=N\NC(=N)N)C1=C(O)[C@H](N)[C@@H]2Cc3c(c(O)c4c(O)c(C)ccc4c3C)C(=O)[C@]2(O)C1=O.Cl,100,25,inactive,50,12.5,25,50,50,12.5,25,12.5,12.5,3.1
C/C(=N\c1ccc(S(N)(=O)=O)cc1)C1=C(O)[C@H](N)[C@@H]2Cc3c(c(O)c4c(O)c(C)ccc4c3C)C(=O)[C@]2(O)C1=O.Cl,<25,3.1,inactive,3.1,1.56,0.7,6.2,6.2,3.1,6.2,6.25,1.56,0.2
C/C(=N\N1CCN(CCO)CC1)C1=C(O)[C@H](N)[C@@H]2Cc3c(c(O)c4c(O)c(C)ccc4c3C)C(=O)[C@]2(O)C1=O.Cl,100,3.1,inactive,6.2,3.1,1.56,12.5,6.2,3.1,6.2,25,1.56,0.39
CC(=O)NS(=O)(=O)c1ccc(/N=C(\C)C2=C(O)[C@H](N)[C@@H]3Cc4c(c(O)c5c(O)c(C)ccc5c4C)C(=O)[C@]3(O)C2=O)cc1.Cl,100,3.1,inactive,3.1,3.1,1.5,6.2,12.5,6.2,6.2,6.25,1.56,0.78
C/C(=N\N1CCN(C)CC1)C1=C(O)[C@H](N)[C@@H]2Cc3c(c(O)c4c(O)c(C)ccc4c3C)C(=O)[C@]2(O)C1=O.Cl,25,3.1,inactive,6.2,6.2,3.1,6.2,12.5,6.2,6.2,12.5,3.1,0.78
CC(=O)C1=C(O)[C@H](N)[C@@H]2Cc3c(c(O)c4c(O)c(C)ccc4c3C)C(=O)[C@]2(O)C1=O.Cl [CETOCYCLINE HYDROCHLORIDE],200,3.1,inactive,3.1,1.56,1.5,6.2,6.2,1.56,6.2,12.5,3.1,0.39
CC(=O)N/N=C(\C)C1=C(O)[C@H](N)[C@@H]2Cc3c(c(O)c4c(O)c(C)ccc4c3C)C(=O)[C@]2(O)C1=O.Cl,50,6.2,inactive,12.5,6.2,6.2,12.5,12.5,6.2,12.5,25,6.2,0.78
COc1ccc(/N=C(\C)C2=C(O)[C@H](N)[C@@H]3Cc4c(c(O)c5c(O)c(C)ccc5c4C)C(=O)[C@]3(O)C2=O)cc1.Cl,,3.1,inactive,12.5,3.1,3.1,12.5,6.2,6.2,25,,3.1,0.78
C/C(=N\c1ccc(F)cc1)C1=C(O)[C@H](N)[C@@H]2Cc3c(c(O)c4c(O)c(C)ccc4c3C)C(=O)[C@]2(O)C1=O.Cl,,3.1,inactive,6.2,1.56,1.5,12.5,12.5,3.1,6.2,,1.56,0.39
C/C(=N\N(C)C)C1=C(O)[C@H](N)[C@@H]2Cc3c(c(O)c4c(O)c(C)ccc4c3C)C(=O)[C@]2(O)C1=O.Cl,,6.2,inactive,12.5,6.2,3.1,12.5,6.2,6.2,12.5,,6.2,0.78
CNC(=O)N/N=C(\C)C1=C(O)[C@H](N)[C@@H]2Cc3c(c(O)c4c(O)c(C)ccc4c3C)C(=O)[C@]2(O)C1=O.Cl,,25,inactive,25,25,25,50,50,50,50,,12.5,3.1
C/C(=N\N1CCOC1=O)C1=C(O)[C@H](N)[C@@H]2Cc3c(c(O)c4c(O)c(C)ccc4c3C)C(=O)[C@]2(O)C1=O.Cl,,25,inactive,25,6.2,25,25,25,12.5,25,,25,1.6
C/C(=N\NC(N)=S)C1=C(O)[C@H](N)[C@@H]2Cc3c(c(O)c4c(O)c(C)ccc4c3C)C(=O)[C@]2(O)C1=O.Cl,,25,inactive,50,50,25,50,100,50,100,,25,3.1
CCCNC(=O)N/N=C(\C)C1=C(O)[C@H](N)[C@@H]2Cc3c(c(O)c4c(O)c(C)ccc4c3C)C(=O)[C@]2(O)C1=O.Cl,,12.5,inactive,25,6.2,6.2,25,50,6.2,25,,6.2,0.78
